The record followed here is article PMC5091660 (Journal of medicinal chemistry, 2016).

“Also recorded” adds a separate entry of the source.

The target of data set [1] is T1, S1P1 (Homo sapiens, UniProt P21453). As to the kind of experiment: in vitro functional assay. It is filed as cell-based. Summed up:
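S1P1-TANGO-U2OS cells at 312,500 cells/mL in unsupplemented Freestyle Expression Medium were grown 48 h at 37 °C, 5% CO2. Test compound in DMSO was added (controls 0.5% DMSO final), then incubated 5 h at 37 °C. LiveBLAzer FRET substrate mix with 10 mM probenecid was added for 2 h at r.t. in the dark. Read-out: excitation 405 nm, emission 460 and 535 nm.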

The target of data set [2] is T1, S1P1. Put plainly: competitive [^32P]S1P binding assay, S1P1. Particulars: for IC50: S1P1 IC50, competition with [^32P]S1P, cell membranes expressing recombinant human S1P1; for decrease in S1P1 binding affinity relative to 28c: head group change of 28c.
In data set [3] the test system is liver of LPS-treated mice. As to the kind of experiment: acute biodistribution in LPS-treated and sham mice. It is filed as in vivo, C57BL/6 mice. Particulars: n = 4 per group. Summed up: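 About 24 h after sham or LPS treatment, mice received the 18F-labelled test compound (~20 μCi, 0.74 MBq, in 10% ethanol/saline) by tail vein. A separate set received [99mTc]mebrofenin (~4 μCi, 148 KBq) under 2–3% isoflurane/oxygen. Mice were euthanized at 30 or 60 min (n = 4 per group per tracer). Tissues were weighed and gamma-counted against a dilution of the injectate.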

The test system of data set [4] is liver of LPS-treated mice. Put plainly: [^15O]water microPET study of liver blood flow in LPS-treated and sham mice. It is filed as in vivo, C57BL/6 mice. Particulars: 10 min scan after bolus injection via tail vein. Summed up: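 Adult male C57BL/6 mice (18–23 g) were pretreated ~24 h earlier with saline or LPS and kept under 2–3% isoflurane via nose cone on an Inveon PET/CT. After a transmission scan and CT, they received a bolus of [15O]water (30–55 MBq) by tail vein, followed by a 10 min dynamic scan, ~30 min before the 18F scan. Liver activity was expressed as SUV.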

Another data set addresses recombinant human S1P2 (Homo sapiens, UniProt O95136). As to the kind of experiment: competitive [^32P]S1P binding assay, S1P2.
For a further data set, the target named is recombinant human S1P3 (Homo sapiens, UniProt Q99500). As to the kind of experiment: competitive [^32P]S1P binding assay, S1P3.
Chain of recombinant human S1P3 (Q99500 whole entry): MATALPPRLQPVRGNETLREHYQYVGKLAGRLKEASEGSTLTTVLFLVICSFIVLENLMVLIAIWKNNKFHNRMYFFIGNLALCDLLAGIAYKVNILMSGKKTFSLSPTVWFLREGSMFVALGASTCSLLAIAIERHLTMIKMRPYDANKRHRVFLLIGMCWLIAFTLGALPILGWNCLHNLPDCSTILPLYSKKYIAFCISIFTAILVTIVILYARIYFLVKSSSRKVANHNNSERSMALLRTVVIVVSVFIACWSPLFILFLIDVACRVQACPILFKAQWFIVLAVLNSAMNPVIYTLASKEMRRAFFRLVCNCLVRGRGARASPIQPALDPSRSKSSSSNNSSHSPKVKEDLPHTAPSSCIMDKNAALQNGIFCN

Chain of recombinant human S1P2 (O95136 whole entry): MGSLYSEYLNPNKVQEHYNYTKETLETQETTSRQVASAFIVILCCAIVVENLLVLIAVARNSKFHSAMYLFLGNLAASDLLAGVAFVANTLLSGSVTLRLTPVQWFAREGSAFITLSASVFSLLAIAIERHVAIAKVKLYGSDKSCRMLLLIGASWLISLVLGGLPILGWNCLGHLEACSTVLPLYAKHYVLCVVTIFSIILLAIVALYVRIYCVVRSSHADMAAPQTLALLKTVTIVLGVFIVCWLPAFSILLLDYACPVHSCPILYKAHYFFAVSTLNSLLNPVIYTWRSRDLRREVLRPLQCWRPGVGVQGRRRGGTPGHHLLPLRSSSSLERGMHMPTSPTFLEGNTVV
T1 sequence (P21453 whole entry): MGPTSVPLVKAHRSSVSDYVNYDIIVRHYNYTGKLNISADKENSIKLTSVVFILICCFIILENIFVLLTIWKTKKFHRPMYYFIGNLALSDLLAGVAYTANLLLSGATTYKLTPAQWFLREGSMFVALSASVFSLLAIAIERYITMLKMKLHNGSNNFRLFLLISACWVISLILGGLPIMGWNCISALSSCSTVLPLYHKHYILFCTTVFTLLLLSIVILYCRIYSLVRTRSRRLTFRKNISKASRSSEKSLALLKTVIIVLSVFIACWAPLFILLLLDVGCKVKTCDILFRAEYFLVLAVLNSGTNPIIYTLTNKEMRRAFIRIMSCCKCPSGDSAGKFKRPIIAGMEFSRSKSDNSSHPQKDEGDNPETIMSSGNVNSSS

The EC50 is the midpoint of the concentration-response curve. Low values mean a more potent agent, high ones a less potent agent. `O=C(O)C1CCN(c2ccc3oc(-c4ccc(-c5ccc(OCCF)cc5)c(C(F)(F)F)c4)nc3c2)CC1` [Compound 18c, 1-(2-(4′-(2-Fluoroethoxy)-2-(trifluoromethyl)-[1,1′-biphenyl]-4-yl)benzo[d]oxazol-5-yl)piperidine-4-carboxylic Acid] showed an EC50 at S1P1 [1] of 11.1 nM. That is a double-digit nanomolar value.

Broadly, the IC50 is the concentration that inhibits the measured activity by half. `O=C(O)C1CCN(c2ccc3oc(-c4ccc(-c5ccc(C(F)(F)F)cc5)c(C(F)(F)F)c4)nc3c2)CC1` [Compound 18d, 1-(2-(2,4′-Bis(trifluoromethyl)-[1,1′-biphenyl]-4-yl)benzo[d]-oxazol-5-yl)piperidine-4-carboxylic Acid] registered an EC50 at S1P1 [1] of 4.47 nM. Moreover, the IC50 on S1P1 [2] was found to be 498 ± 335 nM.

For `COc1ccc(-c2nc(-c3ccc(CN4CC(C(=O)O)C4)cc3)no2)cc1C(F)(F)F` [Compound 28f, 1-(4-(5-(4-Methoxy-3-(trifluoromethyl)phenyl)-1,2,4-oxadiazol-3-yl)benzyl)azetidine-3-carboxylic Acid], the IC50 on S1P1 [2] was greater than 100 nM.

Consider `FCCOc1ccc(-c2nc(-c3ccc(CNCc4nnn[nH]4)cc3)no2)cc1C(F)(F)F` [Compound 28e, N-((1H-Tetrazol-5-yl)methyl)-1-(4-(5-(4-(2-fluoroethoxy)-3-(trifluoromethyl)phenyl)-1,2,4-oxadiazol-3-yl)phenyl)methanamine], for which the “decrease in S1P1 binding affinity relative to 28c” value on S1P1 [2] is “over 100 fold”.

The compound `O=C(O)C1CCN(c2ccc3oc(-c4ccc(-c5ccccc5OCCF)c(C(F)(F)F)c4)nc3c2)CC1` [Compound 18b, 1-(2-(2′-(2-Fluoroethoxy)-2-(trifluoromethyl)-[1,1′-biphenyl]-4-yl)benzo[d]oxazol-5-yl)piperidine-4-carboxylic Acid] showed an EC50 on S1P1 [1] of 3.04 nM.

In the case of “[^99mTc]-N-(3-bromo-2,4,6-trimethyacetanilide) iminodiacetic acid [[^99mTc]mebrofenin]”, the “liver uptake in LPS-treated mice compared with sham mice” value was “increased” in data set [3] (30 min postinjection) and “absence of a significant difference; also recorded: no significant difference” in data set [3] (60 min postinjection).

Regarding `O=C(O)c1ccc(-c2ccc3oc(-c4ccc(-c5ccc(F)nc5)c(C(F)(F)F)c4)nc3c2)s1` [Compound 16, 5-(2-(4-(6-Fluoropyridin-3-yl)-3-(trifluoromethyl)phenyl)benzo-[d]oxazol-5-yl)thiophene-2-carboxylic Acid], a half-maximal response on S1P1 [1] (EC50) required 2.99 nM. For the same compound, the IC50 on S1P1 [2] is 334 ± 59 nM.

`COc1cccc(-c2ccc(-c3nc4cc(N5CCC(C(=O)O)CC5)ccc4o3)cc2C(F)(F)F)c1` [Compound 18e, 1-(2-(3′-Methoxy-2-(trifluoromethyl)-[1,1′-biphenyl]-4-yl)benzo-[d]oxazol-5-yl)piperidine-4-carboxylic Acid] returned an EC50 on S1P1 [1] of 4.9 nM.

Regarding `[15OH2]` [[^15O]water], the “liver uptake (TAC) in LPS-treated mice compared to sham mice” value in data set [4] is on record as “no difference; also recorded: no significant change”.

On to `O=C(O)C1CN(Cc2ccc(-c3noc(-c4ccc(OCCF)cc4)n3)cc2)C1` [Compound 28b, 1-(4-(5-(4-(2-Fluoroethoxy)phenyl)-1,2,4-oxadiazol-3-yl)benzyl)-azetidine-3-carboxylic Acid], for which the IC50 at recombinant human S1P2 and on recombinant human S1P3 was greater than 1000 nM in each case.

Regarding `O=C(O)C1CN(Cc2ccc3oc(-c4ccc(OCCF)c(C(F)(F)F)c4)nc3c2)C1` [Compound 15b, 1-((2-(4-(2-Fluoroethoxy)-3-(trifluoromethyl)phenyl)benzo[d]-oxazol-5-yl)methyl)azetidine-3-carboxylic Acid], the IC50 at S1P1 [2] was 76.4 ± 21.6 nM.

On S1P1 [1], `O=C(O)C1CCN(c2ccc3oc(-c4ccc(-c5ccc(F)cc5)c(C(F)(F)F)c4)nc3c2)CC1` [Compound 18a, 1-(2-(4′-Fluoro-2-(trifluoromethyl)-[1,1′-biphenyl]-4-yl)benzo[d]-oxazol-5-yl)piperidine-4-carboxylic Acid] registered an EC50 of 0.76 nM.

In the case of `O=C(O)C1CN(Cc2ccc(-c3noc(-c4ccc(OCCF)c(C(F)(F)F)c4)n3)cc2)C1` [Compound 28c, 1-(4-(5-(4-(2-Fluoroethoxy)-3-(trifluoromethyl)phenyl)-1,2,4-oxadiazol-3-yl)benzyl)azetidine-3-carboxylic Acid], the IC50 on recombinant human S1P2 and on recombinant human S1P3 was greater than 1000 nM throughout.

`O=C(O)C1CCN(Cc2ccc(-c3noc(-c4ccc(OCCF)c(C(F)(F)F)c4)n3)cc2)CC1` [Compound 28d, 1-(4-(5-(4-(2-Fluoroethoxy)-3-(trifluoromethyl)phenyl)-1,2,4-oxadiazol-3-yl)benzyl)piperidine-4-carboxylic Acid]: the IC50 at recombinant human S1P2 and at recombinant human S1P3 was greater than 1000 nM in each case. For the same compound, the “decrease in S1P1 binding affinity relative to 28c” value on S1P1 [2] is listed as 20 fold.

Take `CCOc1ccc(-c2nc(-c3ccc(CN4CC(C(=O)O)C4)cc3)no2)cc1` [Compound 28a, 1-(4-(5-(4-Ethoxyphenyl)-1,2,4-oxadiazol-3-yl)benzyl)azetidine-3-carboxylic Acid]: the IC50 on recombinant human S1P2 was greater than 1000 nM.
